The source of these data is ChEMBL document CHEMBL4130474, “Spirotriazoline oxindoles: A novel chemical scaffold with in vitro anticancer properties” (Eur J Med Chem, 2017).

The source made the active and inactive calls. No cut-off for these calls is given here. A value given as a limit tells only on which side of the number the result lay.

Series [1] in a line: […], ratio of IC50 for antiproliferative activity in HEK293T cells to IC50 for antiproliferative activity in human MDA-MB-231 cells. Type of series: toxicity, cell-based. The conditions noted are these: HEK293T cells versus MDA-MB-231 cells, read-out: Ratio IC50. A digest of the protocol:
(§1)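 Ratio of HEK 293T IC50 to MDA-MB-231 IC50 from 72 h MTT assays.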

The subject of another series is HEK-293T. The series can be described thus: Antiproliferative activity in human HEK293T cells incubated for 72 hrs by MTT assay. Type of series: cell-based. A digest of the protocol: (§2)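 Cells grown in RPMI 1640 with 10% FBS, penicillin/streptomycin; seeded at 2 × 10⁵ cells/mL, allowed to adhere 24 h, then exposed 72 h to compounds diluted in medium from DMSO stocks. MTT added after medium change, 3 h, formazan dissolved in DMSO, absorbance at 570 nm. Triplicate wells, at least 3 independent experiments; IC50 by non-linear regression.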

The nature of series [2]: Selectivity index, ratio of IC50 for antiproliferative activity in HEK293T cells to IC50 for antiproliferative activity in human MCF7 cells. Type of series: toxicity, cell-based. The conditions noted are these: HEK293T cells versus MCF7 cells, read-out: Ratio IC50. Put shortly:
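Ratio of HEK 293T IC50 to MCF-7 IC50 from 72 h MTT assays.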

The test system of series [3] is HCT-116. The series can be described thus: Antiproliferative activity in p53 (+/+) human HCT116 cells incubated for 72 hrs by MTS assay. Type of series: functional, cell-based. The conditions noted are these: HCT-116, 72 h. A digest of the protocol:
(§3)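 HCT116 p53(+/+) or p53(−/−) seeded at 1 × 10⁵ cells/mL, adhered 24 h, then treated 72 h with compounds diluted from DMSO stocks. Viability by MTS (CellTiter96 AQueous) with absorbance at 490 nm. Duplicate wells, three independent experiments; IC50 by non-linear regression.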
A general note: Tetrazolium dyes change colour on reduction, which living cells bring about.

For another series, the system named is MCF7. Description: Antiproliferative activity in human MCF7 cells incubated for 72 hrs by MTT assay. The format is functional, cell-based. The following applies: MCF7, 72 h. A digest of the protocol:
as §2

The nature of series [4]: Potency index, ratio of IC50 for antiproliferative activity in human p53 (-/-) human HCT116 cells to IC50 for antiproliferative activity in human MDA-MB-231 cells. Type of series: functional.
Series [5] can be described thus: Selectivity index, ratio of IC50 for antiproliferative activity in HEK293T cells to IC50 for antiproliferative activity in human MDA-MB-231 cells. Type of series: toxicity, cell-based. The conditions noted are these: HEK293T cells versus MDA-MB-231 cells, read-out: Ratio IC50. A digest of the protocol:
as §1

Series [6] is described as follows: Selectivity index, ratio of IC50 for antiproliferative activity in HEK293T cells to IC50 for antiproliferative activity in human p53 (+/+) human HCT116 cells. Type of series: toxicity, cell-based. The following applies: HEK293T cells versus p53 (+/+) HCT116 cells, read-out: Ratio IC50.
The test system of series [7] is MDA-MB-231. Description: Induction of apoptosis in human MDA-MB-231 cells assessed as increase in caspase3/7 activity at antiproliferative IC50 level incubated for 48 hrs by Caspase-Glo 3/7 Assay. Type of series: functional.
Series [8] can be described thus: Potency index, ratio of IC50 for antiproliferative activity in human MCF7 cells to IC50 for antiproliferative activity in human MDA-MB-231 cells. Type of series: functional.
The nature of series [9]: Selectivity index, ratio of IC50 for antiproliferative activity in HEK293T cells to IC50 for antiproliferative activity in human p53 (-/-) human HCT116 cells. The conditions noted are these: HEK293T cells versus p53 (-/-) HCT116 cells, read-out: Ratio IC50. The format is toxicity, cell-based.
Series [10] concerns HCT-116. The series can be described thus: Antiproliferative activity in p53 (-/-) human HCT116 cells incubated for 72 hrs by MTS assay. Type of series: functional, cell-based. The following applies: HCT-116, 72 h. Put shortly:
as §3

A short description of series [11]: Potency index, ratio of IC50 for antiproliferative activity in human p53 (+/+) human HCT116 cells to IC50 for antiproliferative activity in human MDA-MB-231 cells. The format is functional.
Series [12] concerns MDA-MB-231. The series can be described thus: Antiproliferative activity in human MDA-MB-231 cells incubated for 72 hrs by MTT assay. The format is functional, cell-based. The conditions noted are these: MDA-MB-231, 72 h. A digest of the protocol: as §2
The subject of series [13] is MDA-MB-231. The series can be described thus: Induction of cell cycle arrest in human MDA-MB-231 cells at antiproliferative IC50 level by propidium iodide staining based flow cytometry. Type of series: functional. A general note: In flow cytometry, cells or beads pass a laser one at a time.

As to `O=C1Nc2ccc(Br)cc2C12N(c1ccccc1)N=C(c1ccccc1)N2c1ccccc1` (stereo not given), the selectivity ratio in series [1] is at least 2.5; in series [2], 2.4 to 2.5; in series [5] it was at least 2.4; in series [6], 2.5; in series [9] it was 2.5. Moreover, the IC50 (commonly the point on the concentration scale where inhibition reaches its midpoint) in the series with HEK-293T turned out to be 56.3 µM; with HCT-116 [3], 22.2 µM; with MCF7, 23 µM; with HCT-116 [10], 22.5 µM; with MDA-MB-231 [12] it was 6.7 µM. Besides, the “Ratio IC50” value in [4], in series [8] and in series [11] was “>=2.4” in each case. Also, the “fold change (FC)” value in the series on MDA-MB-231 [7] is on record as 2.5. In addition, the outcome in the series on MDA-MB-231 [13] was inactive.
